Measured values taken from ChEMBL document CHEMBL2331390, “Telomere shortening and cell senescence induced by perylene derivatives in A549 human lung cancer cells” (Bioorg Med Chem, 2013).
Active and inactive are the calls of the source. The rule behind the calls is not given here.

Key:
A549 [1] = assay: Binding affinity to human TERT promoter DNA sequence in human A549 cells assessed as decrease in TERT mRNA expression after 24 hrs by semi-quantitative PCR analysis; assay type: cell-based
Procedure, shortened: (§1)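 A549 cells (3.0×10^5) grown 24 h in RPMI 1640 + 10% FBS at 37 °C, 5% CO2, then exposed to compound for 24 h. Total RNA by Trizol, reverse transcribed, hTERT amplified with specific primers. Semi-quantitative and real-time SYBR Green PCR (45 cycles), standard-curve method, normalized to GAPDH. Three independent experiments.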

A549 [2] = assay: Cytotoxicity against human A549 cells assessed as colony formation at 0.8 uM incubated for 6 days followed by subculturing in compound-free medium measured after 14 days by crystal violet staining method relative to control; assay type: functional
Procedure, shortened: (§2)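 A549 cells from the long-term culture (0.4 or 0.8 μM, medium changed every 3 days, replated every 6 days) were collected on the stated day. 2×10^3 cells seeded per 10-cm dish, fed every 4-5 days. Colonies stained with crystal violet after 14 days and counted; expressed as % of control. Controls under 25 colonies excluded. Three independent experiments.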

A549 [3] = assay: Induction of senescence in human A549 cells assessed as increase in beta-galactosidase activity at 0.4 uM incubated for 54 days followed by subculturing on compound-free medium measured after 48 hrs by fluorescence microscopic analysis; assay type: functional, cell-based
Procedure, shortened: (§3)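 A549 cells from the long-term treatment replated and grown 48 h. Fixed in 2% formaldehyde/0.2% glutaraldehyde for 5 min at RT. Stained overnight with 1 mg/ml X-gal in pH 6 citrate/phosphate buffer with 5 mM ferro/ferricyanide, 150 mM NaCl, 2 mM MgCl2. Enlarged blue cells scored by microscopy.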

A549 [4] = assay: Antiproliferative activity against human A549 cells assessed as decrease in cell viability at 0.4 uM after 42 days; assay type: functional, cell-based
Procedure, shortened: (§4)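 A549 cells (1.5×10^5) seeded in RPMI 1640 + 10% FBS with 0.4 or 0.8 μM perylene or medium only. Medium changed every 3 days. Every 6 days, at confluence, cells were trypsinized, counted by hemocytometer and replated at 1.5×10^5. Population doublings n = (log Pn − log P0)/log 2, cumulated against time. Three independent experiments.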

[5] = Binding affinity to TSG4 primer DNA (unknown origin) assessed as inhibition of telomerase-mediated extension of primer […] by fluorescence-based TRAP assay
Procedure, shortened: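 Cell-free TRAP. Compound preincubated with TSG4 primer in telomerase buffer (20 mM Tris-HCl pH 7.4, 1.5 mM MgCl2, 63 mM KCl, 1 mM EGTA, 200 µM dNTPs) at 37 °C for 2 h. Crude telomerase (50 ng) from telomerase-transfected HEK293T added, 30 °C for 30 min. Compound removed by phenol-chloroform, products ethanol-precipitated, PCR with FAM-tagged primer, 8% native PAGE, phosphoimaging. IC50 ± SD from three experiments.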

A549 [6] = assay: Cytotoxicity against human A549 cells assessed as colony formation at 0.8 uM incubated for 24 days followed by subculturing in compound-free medium measured after 14 days by crystal violet staining method relative to control; assay type: functional; procedure, shortened: as §2
A549 [7] = assay: Cytotoxicity against human A549 cells assessed as colony formation at 0.4 uM incubated for 54 days followed by subculturing in compound-free medium measured after 14 days by crystal violet staining method relative to control; assay type: functional; procedure, shortened: as §2
Homo sapiens [8] = species: Homo sapiens; assay: Binding affinity to human TERT2 5'-GGGGGCTGGGCCGGGGACCCGGGAGGGGTCGGGACGGGGCGGGG-3' DNA assessed as induction of intramolecular G-quadruplex formation at 4 uM after 10 hrs by PAGE analysis
Procedure, shortened: (§5)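 FAM-labeled G-rich strand (2 µM) and complementary C-rich strand (2 µM) with compound in 10 mM Tris-HCl pH 7.4, 100 mM KCl. Heated to 95 °C for 5 min, slowly cooled to 55 °C, held 10 h, then cooled to 4 °C. Duplex vs G-quadruplex resolved on 16% native PAGE with 50 mM KCl (4 °C, 350 V, 10 h) and fluorescence-imaged.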

A549 [9] = assay: Binding affinity to human TERT promoter DNA sequence in human A549 cells assessed as telomere restriction fragment length at 0.8 uM after 6 days by TeloTAGGG-based chemiluminescence assay (reference value: 3.6 kb); assay type: cell-based
Procedure, shortened: (§6)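 Genomic DNA from A549 cells kept long-term with 0.4 or 0.8 μM compound (medium changed every 3 days, replated every 6 days). DNA isolated with DNAzol. 2 µg digested with RsaI/HinfI, run on 0.8% agarose, Southern-blotted, hybridized with DIG-labeled telomeric probe, anti-DIG alkaline phosphatase, chemiluminescence. Mean TRF = Σ(ODi)/Σ(ODi/Li).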

A549 [10] = assay: Binding affinity to human TERT promoter DNA sequence in human A549 cells assessed as decrease in TERT mRNA expression at 6 uM after 24 hrs by semi-quantitative PCR analysis relative to control; assay type: cell-based; design: scale not given: the % may be the effect or the level left; procedure, shortened: as §1
Homo sapiens [11] = species: Homo sapiens; assay: Binding affinity to human TERT2 5'-GGGGGCTGGGCCGGGGACCCGGGAGGGGTCGGGACGGGGCGGGG-3' DNA assessed as induction of intermolecular G-quadruplex formation at 8 to 32 uM after 10 hrs by PAGE analysis; procedure, shortened: as §5
A549 [12] = assay: Cytotoxicity against human A549 cells assessed as reduction in colony formation incubated for 24 days followed by subculturing in compound-free medium measured after 14 days by crystal violet staining method; assay type: functional, cell-based; procedure, shortened: as §2
A549 [13] = assay: Binding affinity to human TERT promoter DNA sequence in human A549 cells assessed as telomere restriction fragment length at 0.8 uM after 18 days by TeloTAGGG-based chemiluminescence assay (reference value: 3.6 kb); assay type: cell-based; procedure, shortened: as §6
A549 [14] = assay: Cytotoxicity against human A549 cells assessed as colony formation at 0.4 uM incubated for 6 days followed by subculturing in compound-free medium measured after 14 days by crystal violet staining method relative to control; assay type: functional; procedure, shortened: as §2
A549 [15] = assay: Binding affinity to human TERT promoter DNA sequence in human A549 cells assessed as telomere restriction fragment length at 0.8 uM after 30 days by TeloTAGGG-based chemiluminescence assay (reference value: 3.6 kb); assay type: cell-based; procedure, shortened: as §6
A549 [16] = assay: Binding affinity to human TERT promoter DNA sequence in human A549 cells assessed as telomere restriction fragment length at 0.4 uM after 24 days by TeloTAGGG-based chemiluminescence assay (reference value: 3.6 kb); assay type: cell-based; procedure, shortened: as §6
A549 [17] = assay: Binding affinity to human TERT promoter DNA sequence in human A549 cells assessed as telomere restriction fragment length at 0.4 uM after 54 days by TeloTAGGG-based chemiluminescence assay (reference value: 3.6 kb); assay type: cell-based; procedure, shortened: as §6
A549 [18] = assay: Binding affinity to human TERT promoter DNA sequence in human A549 cells assessed as telomere restriction fragment length at 0.4 uM after 6 days by TeloTAGGG-based chemiluminescence assay (reference value: 3.6 kb); assay type: cell-based; procedure, shortened: as §6
A549 [19] = assay: Cytotoxicity against human A549 cells assessed as colony formation at 0.4 uM incubated for 24 days followed by subculturing in compound-free medium measured after 14 days by crystal violet staining method relative to control; assay type: functional; procedure, shortened: as §2
A549 [20] = assay: Antiproliferative activity against human A549 cells assessed as cell division arrest at 0.8 uM measured on day 36; assay type: functional, cell-based; procedure, shortened: as §4
A549 [21] = assay: Antiproliferative activity against human A549 cells assessed as effect on population doubling at 0.4 uM up to 42 days; assay type: functional, cell-based; procedure, shortened: as §4
Homo sapiens [22] = species: Homo sapiens; assay: Binding affinity to human telomeric 5'-AGATAGTTAGGGTTAGGGTTAGGGTTAGGGTT-3' DNA assessed as induction of intramoleculsr G-quadruplex formation after 10 hrs by PAGE analysis; procedure, shortened: as §5
A549 [23] = assay: Antiproliferative activity against human A549 cells assessed as decrease in population doubling at 0.8 uM after 18 days; assay type: functional, cell-based; procedure, shortened: as §4
A549 [24] = assay: Antiproliferative activity against human A549 cells assessed as decrease in population doubling at 0.4 uM after 42 days; assay type: functional, cell-based; procedure, shortened: as §4
A549 [25] = assay: Binding affinity to human TERT promoter DNA sequence in human A549 cells assessed as inhibition of telomerase-mediated MTS primer extension after 24 hrs by fluorescence-based TRAP assay; assay type: cell-based
Procedure, shortened: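 A549 cells exposed to compound for 24 h, lysed in CHAPS buffer, protein measured by Bradford. 6 µg lysate protein used as telomerase source in fluorescent TRAP with MTS primer (no G-quadruplex motif), with no phenol-chloroform step. FAM-primer PCR, native PAGE, fluorescence quantified. Mean ± SD of three experiments.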

Homo sapiens [26] = species: Homo sapiens; assay: Binding affinity to human TERT1 5'-AAGGGGAGGGGCTGGGAGGGCCCGGA-3' DNA assessed as induction of intramoleculsr G-quadruplex formation after 10 hrs by PAGE analysis; procedure, shortened: as §5
A549 [27] = assay: Induction of senescence in human A549 cells assessed as cell enlargement at 0.4 uM incubated for 54 days followed by subculturing on compound-free medium measured after 48 hrs by fluorescence microscopic analysis; assay type: functional, cell-based; procedure, shortened: as §3

Question: With `CCN(CC)CCN1C(=O)c2ccc3c4cccc5c(N6CCNCC6)ccc(c6ccc(c2c36)C1=O)c54` as the molecule, how does the Activity (A549 [1]) read?
Answer: Dose-dependent effect

Question: And the Activity (A549 [2])?
Answer: 100%

Question: And the Activity (A549 [3])?
Answer: Active

Question: And the Activity (A549 [4])?
Answer: inactive

Question: What about the IC50 [5] of the same molecule?
Answer: 800 nM

Question: What about the inhibition [5] of the same molecule?
Answer: Dose-dependent effect

Question: And the Activity (A549 [6])?
Answer: 35%

Question: What about the Activity (A549 [7]) of the same molecule?
Answer: 60%

Question: And the Activity (Homo sapiens [8])?
Answer: Active

Question: And the Activity (A549 [9])?
Answer: 3.6 kilobase

Question: And the Activity (A549 [10])?
Answer: 37%

Question: What about the Activity (Homo sapiens [11]) of the same molecule?
Answer: Active

Question: What about the Activity (A549 [12]) of the same molecule?
Answer: Dose-dependent effect

Question: What about the Activity (A549 [13]) of the same molecule?
Answer: 3.5 kilobase

Question: And the Activity (A549 [14])?
Answer: 100%

Question: And the Activity (A549 [15])?
Answer: 3.2 kilobase

Question: And the Activity (A549 [16])?
Answer: 3.5 kilobase

Question: And the Activity (A549 [17])?
Answer: 2.9 kilobase

Question: And the Activity (A549 [18])?
Answer: 3.6 kilobase

Question: What about the Activity (A549 [19]) of the same molecule?
Answer: 73%

Question: What about the Activity (A549 [20]) of the same molecule?
Answer: Active

Question: And the Activity (A549 [21])?
Answer: inactive

Question: What about the Activity (Homo sapiens [22]) of the same molecule?
Answer: Dose-dependent effect

Question: And the Activity (A549 [23])?
Answer: Active

Question: What about the Activity (A549 [24]) of the same molecule?
Answer: Active

Question: What about the Activity (A549 [25]) of the same molecule?
Answer: Dose-dependent effect

Question: What about the Activity (Homo sapiens [26]) of the same molecule?
Answer: Dose-dependent effect

Question: What about the Activity (A549 [27]) of the same molecule?
Answer: Active
